Source: ChEMBL document CHEMBL2163303, “The development of first Staphylococcus aureus SplB protease inhibitors: phosphonic analogues of glutamine” (Bioorg Med Chem Lett, 2012)
Calls of active or inactive are those of the source. No cut-off for these calls is given here.

How the values were obtained:
[1] = Ratio of rate of irreversible step k2 to Ki for subtilisin using fluorogenic Suc-Ala-Ala-Pro-Phe-AMC as substrate by spectrofluorometry
Outline: (§1)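 Run in 0.1 M HEPES, 0.5 M NaCl, 0.03% Triton X-100, pH 7.5, 37 °C, with chymotrypsin at 3 nM or subtilisin at 5 nM. Enzyme added to Suc-Ala-Ala-Pro-Phe-AMC plus excess inhibitor, read at Ex 350/Em 460 nm. k_obs taken from progress curves; k2/Ki derived via a Km-corrected irreversible-inhibition model.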

[2] = Inhibition of chymotrypsin using fluorogenic Suc-Ala-Ala-Pro-Phe-AMC as substrate by spectrofluorometry; outline: as §1
[3] = Inhibition of subtilisin using fluorogenic Suc-Ala-Ala-Pro-Phe-AMC as substrate by spectrofluorometry; outline: as §1
Serine protease SplB = target: T1, Serine protease SplB (Staphylococcus aureus, UniProt Q53781); test: Inhibition of Staphylococcus aureus SplB using fluorogenic […] as substrate by spectrofluorometry
T1 sequence (Q53781 whole entry): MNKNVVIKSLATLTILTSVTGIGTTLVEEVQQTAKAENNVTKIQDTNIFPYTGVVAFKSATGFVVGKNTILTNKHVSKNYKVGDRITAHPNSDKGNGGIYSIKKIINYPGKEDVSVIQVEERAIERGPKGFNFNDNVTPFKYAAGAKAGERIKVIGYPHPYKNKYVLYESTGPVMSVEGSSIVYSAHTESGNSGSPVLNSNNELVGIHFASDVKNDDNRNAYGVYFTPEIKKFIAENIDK
Outline: (§2)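 Enzyme added to substrate plus excess inhibitor in 0.1 M Tris-HCl, 0.01% Triton X-100, pH 7.6, 37 °C; SplB at 100 nM. Ac-Trp-Glu-Leu-Gln-ACC read at Ex 355/Em 460 nm. Pseudo-first-order k_obs taken from progress curves; k2/Ki fitted using substrate Km.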

[4] = target: T2, Serine protease SplB (Staphylococcus aureus) (UniProt Q53781); test: Ratio of rate of irreversible step k2 to Ki for Staphylococcus aureus SplB using fluorogenic […] as substrate up to 200 uM by spectrofluorometry; outline: as §2
T2 sequence (whole entry): T1 sequence (Q53781 whole entry)

[5] = Ratio of rate of irreversible step k2 to Ki for chymotrypsin using fluorogenic Suc-Ala-Ala-Pro-Phe-AMC as substrate by spectrofluorometry; outline: as §1
[6] = target: T2, Serine protease SplB (Staphylococcus aureus); test: Inhibition of Staphylococcus aureus SplB using fluorogenic […] as substrate up to 200 uM by spectrofluorometry; outline: as §2

SMILES	Ratio [1]	Ki [2]	Ki [3]	Ki (Serine protease SplB)	Ratio [4]	Ratio [5]	inhibition [6]
CC(C)CC(NC(=O)OCc1ccccc1)C(=O)NC(CCC(N)=O)P(=O)(Oc1ccccc1)Oc1ccccc1 (mixture of isomers)	< 10 M⁻¹ s⁻¹	> 200 µM	> 200 µM	> 200 µM	< 10 M⁻¹ s⁻¹	< 10 M⁻¹ s⁻¹	inactive
COc1ccc(OP(=O)(Oc2ccc(OC)cc2)C(CCC(N)=O)NC(=O)C(CC(C)C)NC(=O)OCc2ccccc2)cc1 (mixture of isomers)	57 M⁻¹ s⁻¹	> 200 µM	35 µM	> 200 µM	< 10 M⁻¹ s⁻¹	< 10 M⁻¹ s⁻¹	inactive
CCc1ccc(OP(=O)(Oc2ccc(CC)cc2)C(CCC(N)=O)NC(=O)C(CC(C)C)NC(=O)OCc2ccccc2)cc1 (mixture of isomers)	< 10 M⁻¹ s⁻¹	> 200 µM	> 200 µM	> 200 µM	< 10 M⁻¹ s⁻¹	< 10 M⁻¹ s⁻¹	inactive
NC(=O)CCC(NC(=O)OCc1ccccc1)P(=O)(Oc1ccccc1)Oc1ccccc1 (racemic)	< 10 M⁻¹ s⁻¹	> 200 µM	> 200 µM	> 200 µM	< 10 M⁻¹ s⁻¹	< 10 M⁻¹ s⁻¹	inactive
COc1ccc(OP(=O)(Oc2ccc(OC)cc2)C(CCC(N)=O)NC(=O)OCc2ccccc2)cc1 (racemic)	33 M⁻¹ s⁻¹	> 200 µM	111 µM	> 200 µM	< 10 M⁻¹ s⁻¹	< 10 M⁻¹ s⁻¹	inactive
CC(C)(C)c1ccc(OP(=O)(Oc2ccc(C(C)(C)C)cc2)C(CCC(N)=O)NC(=O)OCc2ccccc2)cc1 (racemic)	< 10 M⁻¹ s⁻¹	> 200 µM	> 200 µM	> 200 µM	< 10 M⁻¹ s⁻¹	< 10 M⁻¹ s⁻¹	inactive
CCc1ccc(OP(=O)(Oc2ccc(CC)cc2)C(CCC(N)=O)NC(=O)OCc2ccccc2)cc1 (racemic)	< 10 M⁻¹ s⁻¹	> 200 µM	> 200 µM	> 200 µM	< 10 M⁻¹ s⁻¹	< 10 M⁻¹ s⁻¹	inactive
CC(C)CC(NC(=O)OCc1ccccc1)C(=O)NC(CCC(N)=O)P(=O)(Oc1ccc(C(C)(C)C)cc1)Oc1ccc(C(C)(C)C)cc1 (racemic)	< 10 M⁻¹ s⁻¹	> 200 µM	> 200 µM	> 200 µM	< 10 M⁻¹ s⁻¹	< 10 M⁻¹ s⁻¹	inactive
